# Experimental data from ChEMBL document CHEMBL3797138, “Discovery of a Selective and Potent Inhibitor of Mitogen-Activated Protein Kinase-Interacting Kinases 1 and 2 (MNK1/2) Utilizing Structure-Based Drug Design” (J Med Chem, 2016).
# Key:
# [1] = biological target: MAP kinase-interacting serine/threonine-protein kinase 1 (Homo sapiens, UniProt Q9BUB5); experiment: Inhibition of ERK2-activated full length wild type MNK1a (unknown origin) using biotin-SGSGKRREILSRRPSYR-NH2 as substrate after 2 hrs by HTRF assay
# Chain of MAP kinase-interacting serine/threonine-protein kinase 1 (Q9BUB5 whole entry): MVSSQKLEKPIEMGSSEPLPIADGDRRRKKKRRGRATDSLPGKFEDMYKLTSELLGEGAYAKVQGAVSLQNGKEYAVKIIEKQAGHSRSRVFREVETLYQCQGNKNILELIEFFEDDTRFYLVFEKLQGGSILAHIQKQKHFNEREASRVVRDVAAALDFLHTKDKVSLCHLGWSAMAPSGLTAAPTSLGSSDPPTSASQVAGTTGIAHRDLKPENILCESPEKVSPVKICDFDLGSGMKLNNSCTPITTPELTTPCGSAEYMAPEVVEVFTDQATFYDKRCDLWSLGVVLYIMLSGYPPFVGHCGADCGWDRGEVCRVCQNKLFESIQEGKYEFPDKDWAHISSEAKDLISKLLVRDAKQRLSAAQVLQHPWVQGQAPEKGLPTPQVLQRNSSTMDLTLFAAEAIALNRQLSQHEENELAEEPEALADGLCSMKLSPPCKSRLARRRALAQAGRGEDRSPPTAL
# Method in brief: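 In-house full-length MNK1a (0.5 nM final) activated by full-length ERK2 (0.5 nM final). Biotin-crebtide 200 nM and ATP 200 µM. Buffer: 50 mM Hepes pH 7.5, 5 mM MgCl2, 0.05% BSA, 0.01% Tween-20, 1 mM DTT, 2.5% DMSO. Reaction run 2 h, then stopped with EDTA/KF buffer holding Eu-anti-phospho-creb (0.23 nM) and streptavidin-XL665 (50 nM). Read by HTRF after overnight development in the dark.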
# [2] = biological target: MAP kinase-interacting serine/threonine-protein kinase 2 (Homo sapiens, UniProt Q9HBH9); experiment: Inhibition of N-terminal 6His-tagged recombinant human full length wild type MNK2b using biotin-SGSGKRREILSRRPSYR-NH2 as substrate after 1 hr by HTRF assay
# Chain of MAP kinase-interacting serine/threonine-protein kinase 2 (Q9HBH9 whole entry): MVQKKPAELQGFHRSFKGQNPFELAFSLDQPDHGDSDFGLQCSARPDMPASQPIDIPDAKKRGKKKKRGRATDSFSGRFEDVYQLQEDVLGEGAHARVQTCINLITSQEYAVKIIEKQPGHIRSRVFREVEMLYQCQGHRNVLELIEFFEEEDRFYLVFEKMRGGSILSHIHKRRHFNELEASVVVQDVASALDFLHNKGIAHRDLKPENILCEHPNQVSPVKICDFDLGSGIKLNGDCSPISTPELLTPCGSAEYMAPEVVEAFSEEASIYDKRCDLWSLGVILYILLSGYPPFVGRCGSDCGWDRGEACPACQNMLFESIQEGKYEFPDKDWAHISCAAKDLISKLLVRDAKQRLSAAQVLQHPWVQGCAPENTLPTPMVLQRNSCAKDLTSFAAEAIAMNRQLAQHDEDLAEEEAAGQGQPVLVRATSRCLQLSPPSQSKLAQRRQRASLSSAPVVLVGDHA
# Method in brief: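 Commercial full-length wild-type MNK2b at 1 nM final, with biotin-crebtide 200 nM and ATP 200 µM. Buffer: 50 mM Hepes pH 7.5, 5 mM MgCl2, 0.05% BSA, 0.01% Tween-20, 1 mM DTT, 2.5% DMSO. Stop/detection buffer: 20 mM EDTA, 0.1% BSA, 0.4 M KF, with Eu-anti-phospho-creb antibody 0.23 nM and SA-XL665 50 nM. Developed overnight in the dark at room temperature; HTRF read, excitation 320 nm, emission 665 nm.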
# [3] = biological target: Cyclin-dependent kinase 1 (Homo sapiens, UniProt P06493); experiment: Inhibition of CDK1 (unknown origin)
# Chain of Cyclin-dependent kinase 1 (P06493 whole entry): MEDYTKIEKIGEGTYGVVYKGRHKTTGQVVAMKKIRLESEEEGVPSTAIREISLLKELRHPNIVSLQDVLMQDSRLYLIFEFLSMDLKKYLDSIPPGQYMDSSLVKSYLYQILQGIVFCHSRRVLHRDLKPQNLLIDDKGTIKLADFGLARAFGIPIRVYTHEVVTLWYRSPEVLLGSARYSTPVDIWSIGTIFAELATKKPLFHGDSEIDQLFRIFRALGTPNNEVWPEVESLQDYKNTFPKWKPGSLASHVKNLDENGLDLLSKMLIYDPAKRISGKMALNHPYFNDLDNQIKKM
# [4] = biological target: Cyclin-dependent kinase 2 (Homo sapiens, UniProt P24941); experiment: Inhibition of CDK2 (unknown origin)
# [5] = Solubility of the compound at pH 7.4 by high throughput assay; conditions: buffer
# [6] = Lipophilicity, log D of the compound at pH 7.4; conditions: buffer
# [7] = biological target: MAP kinase-interacting serine/threonine-protein kinase 1/2 (Homo sapiens, UniProt Q9HBH9+Q9BUB5); experiment: Inhibition of MNK1/2 in human KMS11-luc cells assessed as inhibition of EIF4E phosphorylation at S209 after 3 hrs by quantitative electrochemiluminescence assay; assay type: cell-based
# Method in brief: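 KMS11-luc cells seeded at 300,000 cells/well and exposed to compounds for 3 h at 37 °C, 5% CO2, then lysed in well with Triton-based buffer. Lysate captured overnight at 4 °C on blocked ECL plates. Detection: anti-phospho-EIF4E (S209) antibody 1:200 plus sulfo-tag goat anti-rabbit 1:400, 2 h at room temperature, electrochemiluminescence read. Phospho-EIF4E signal normalized to total YB1 for EC50.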
# [8] = Apparent permeability across apical to basolateral side in human Caco2 cells; conditions: Caco-2
# [9] = Efflux ratio of apparent permeability across basolateral to apical side over apical to basolateral side in human Caco2 cells; conditions: Caco-2
# [10] = biological target: Cyclin-dependent kinase 9 (Homo sapiens, UniProt P50750); experiment: Inhibition of CDK9 (unknown origin)
# Chain of Cyclin-dependent kinase 9 (P50750 whole entry): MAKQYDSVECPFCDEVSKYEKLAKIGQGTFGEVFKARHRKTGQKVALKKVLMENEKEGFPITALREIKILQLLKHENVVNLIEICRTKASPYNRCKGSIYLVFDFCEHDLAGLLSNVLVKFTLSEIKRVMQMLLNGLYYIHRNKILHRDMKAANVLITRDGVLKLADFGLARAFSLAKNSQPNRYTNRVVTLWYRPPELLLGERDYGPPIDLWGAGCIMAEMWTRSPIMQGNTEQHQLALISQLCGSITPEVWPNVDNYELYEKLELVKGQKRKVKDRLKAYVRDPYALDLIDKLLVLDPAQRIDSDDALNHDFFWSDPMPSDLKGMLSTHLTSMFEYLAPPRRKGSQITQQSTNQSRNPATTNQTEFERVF
# [11] = Antiproliferative activity against luciferase expressing human KMS11 cells after 5 days by CellTiter-Glo luminescent assay; assay type: functional, cell-based; conditions: KMS-11, 120 h
# Method in brief: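 KMS11-luc cells seeded at 2500 cells/well; compounds added 2 h after seeding, then incubated 5 days at 37 °C, 5% CO2. CellTiter-Glo added in equal volume, shaken 2 min, kept 10 min dark at room temperature, and luminescence read. EC50 fitted from % inhibition versus concentration (µM) with a four-parameter equation.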
# [12] = biological target: Calcium/calmodulin-dependent protein kinase type II subunit delta (Homo sapiens, UniProt Q13557); experiment: Inhibition of CAMK2D (unknown origin)
# Chain of Calcium/calmodulin-dependent protein kinase type II subunit delta (Q13557 whole entry): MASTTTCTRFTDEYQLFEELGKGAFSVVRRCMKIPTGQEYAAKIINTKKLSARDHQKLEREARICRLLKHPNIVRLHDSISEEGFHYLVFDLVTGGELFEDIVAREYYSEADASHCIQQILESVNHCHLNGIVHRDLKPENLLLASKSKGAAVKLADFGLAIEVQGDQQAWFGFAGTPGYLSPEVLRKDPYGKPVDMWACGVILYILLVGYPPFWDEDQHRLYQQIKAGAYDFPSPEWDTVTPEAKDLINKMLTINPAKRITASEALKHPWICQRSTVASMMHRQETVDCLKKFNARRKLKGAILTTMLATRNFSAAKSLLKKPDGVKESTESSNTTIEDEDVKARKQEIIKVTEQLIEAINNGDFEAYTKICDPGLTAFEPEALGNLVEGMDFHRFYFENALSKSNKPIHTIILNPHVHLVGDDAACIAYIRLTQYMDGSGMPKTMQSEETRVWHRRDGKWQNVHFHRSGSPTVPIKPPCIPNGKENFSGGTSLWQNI
# [13] = biological target: T1, Receptor-type tyrosine-protein kinase FLT3 (Homo sapiens, UniProt P36888); experiment: Inhibition of FLT3 (unknown origin)
# T1 sequence (P36888 whole entry): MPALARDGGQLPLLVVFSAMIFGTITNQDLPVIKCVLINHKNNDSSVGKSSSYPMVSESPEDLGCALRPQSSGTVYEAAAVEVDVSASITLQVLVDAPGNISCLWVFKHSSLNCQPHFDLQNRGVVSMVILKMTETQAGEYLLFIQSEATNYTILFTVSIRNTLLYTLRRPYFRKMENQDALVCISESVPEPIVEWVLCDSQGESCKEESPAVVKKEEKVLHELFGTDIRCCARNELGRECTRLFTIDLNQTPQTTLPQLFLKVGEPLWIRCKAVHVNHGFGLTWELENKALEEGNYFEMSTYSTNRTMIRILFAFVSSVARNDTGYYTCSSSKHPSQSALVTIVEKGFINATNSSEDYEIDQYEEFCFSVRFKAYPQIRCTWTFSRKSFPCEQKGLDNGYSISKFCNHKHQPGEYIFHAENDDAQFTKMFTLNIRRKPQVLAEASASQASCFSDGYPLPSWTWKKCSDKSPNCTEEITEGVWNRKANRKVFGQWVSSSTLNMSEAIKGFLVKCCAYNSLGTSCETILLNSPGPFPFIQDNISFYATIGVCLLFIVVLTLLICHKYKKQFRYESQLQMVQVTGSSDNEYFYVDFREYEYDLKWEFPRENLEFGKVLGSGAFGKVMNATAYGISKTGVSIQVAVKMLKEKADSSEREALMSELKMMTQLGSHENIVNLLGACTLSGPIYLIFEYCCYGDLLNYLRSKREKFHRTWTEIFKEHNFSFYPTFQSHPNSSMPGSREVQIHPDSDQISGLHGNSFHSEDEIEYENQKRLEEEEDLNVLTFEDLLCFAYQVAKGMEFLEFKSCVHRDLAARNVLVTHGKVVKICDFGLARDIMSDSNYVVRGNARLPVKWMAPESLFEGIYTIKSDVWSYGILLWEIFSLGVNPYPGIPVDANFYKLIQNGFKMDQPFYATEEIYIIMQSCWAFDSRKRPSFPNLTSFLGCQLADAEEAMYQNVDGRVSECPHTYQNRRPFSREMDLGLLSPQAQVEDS
# [14] = biological target: Serine/threonine-protein kinase pim-2 (Homo sapiens, UniProt Q9P1W9); experiment: Inhibition of PIM2 (unknown origin)
# Chain of Serine/threonine-protein kinase pim-2 (Q9P1W9 whole entry): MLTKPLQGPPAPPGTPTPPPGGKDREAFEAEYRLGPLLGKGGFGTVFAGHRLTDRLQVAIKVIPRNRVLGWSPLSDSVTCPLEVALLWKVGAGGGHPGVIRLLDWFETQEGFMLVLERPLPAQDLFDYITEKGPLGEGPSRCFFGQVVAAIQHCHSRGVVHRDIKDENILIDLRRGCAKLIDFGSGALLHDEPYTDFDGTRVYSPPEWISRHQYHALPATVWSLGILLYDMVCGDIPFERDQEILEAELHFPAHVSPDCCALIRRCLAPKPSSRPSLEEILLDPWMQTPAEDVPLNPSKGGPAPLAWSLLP
# [15] = biological target: Rho-associated protein kinase 2 (Homo sapiens, UniProt O75116); experiment: Inhibition of ROCK2 (unknown origin)
# Chain of Rho-associated protein kinase 2 (O75116 whole entry): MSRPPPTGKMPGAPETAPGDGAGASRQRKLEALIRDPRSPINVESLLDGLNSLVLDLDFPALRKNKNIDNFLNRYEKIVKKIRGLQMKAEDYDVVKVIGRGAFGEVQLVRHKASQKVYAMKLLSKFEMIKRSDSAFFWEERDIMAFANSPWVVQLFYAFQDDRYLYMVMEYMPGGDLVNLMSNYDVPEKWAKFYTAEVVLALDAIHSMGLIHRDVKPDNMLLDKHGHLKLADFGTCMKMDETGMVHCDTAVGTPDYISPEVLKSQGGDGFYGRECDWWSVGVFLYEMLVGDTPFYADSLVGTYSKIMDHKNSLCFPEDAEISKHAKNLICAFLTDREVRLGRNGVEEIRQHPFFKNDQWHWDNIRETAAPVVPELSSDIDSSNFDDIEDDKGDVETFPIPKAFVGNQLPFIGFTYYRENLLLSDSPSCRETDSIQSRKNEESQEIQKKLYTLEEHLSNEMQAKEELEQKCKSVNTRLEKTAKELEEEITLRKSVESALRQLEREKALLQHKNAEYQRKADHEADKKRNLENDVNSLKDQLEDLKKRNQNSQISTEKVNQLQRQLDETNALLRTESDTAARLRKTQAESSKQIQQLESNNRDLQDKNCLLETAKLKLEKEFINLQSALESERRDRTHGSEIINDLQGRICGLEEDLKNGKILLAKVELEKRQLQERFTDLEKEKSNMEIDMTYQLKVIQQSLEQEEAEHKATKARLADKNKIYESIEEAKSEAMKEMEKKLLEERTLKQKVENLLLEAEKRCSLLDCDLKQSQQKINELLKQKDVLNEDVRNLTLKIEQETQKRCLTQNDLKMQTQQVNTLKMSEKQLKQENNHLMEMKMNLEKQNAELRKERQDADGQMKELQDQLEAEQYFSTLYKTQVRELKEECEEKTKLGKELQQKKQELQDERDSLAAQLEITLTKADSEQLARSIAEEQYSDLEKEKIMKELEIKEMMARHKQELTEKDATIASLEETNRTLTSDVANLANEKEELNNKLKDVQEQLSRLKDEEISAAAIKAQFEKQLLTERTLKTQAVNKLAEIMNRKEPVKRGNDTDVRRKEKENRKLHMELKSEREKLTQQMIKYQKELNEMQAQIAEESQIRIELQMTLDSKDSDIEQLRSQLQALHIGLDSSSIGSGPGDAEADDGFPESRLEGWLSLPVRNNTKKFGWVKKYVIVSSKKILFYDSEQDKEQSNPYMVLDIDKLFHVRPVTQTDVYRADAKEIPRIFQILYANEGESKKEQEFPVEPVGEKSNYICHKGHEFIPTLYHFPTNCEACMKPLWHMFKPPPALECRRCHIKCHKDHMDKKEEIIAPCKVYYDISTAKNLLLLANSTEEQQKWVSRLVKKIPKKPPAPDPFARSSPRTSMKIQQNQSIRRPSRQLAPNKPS
# [16] = Inhibition of CYP450 (unknown origin); assay type: ADME, Homo sapiens
# [17] = Intrinsic clearance in rat liver microsomes; assay type: ADME
# [18] = Hepatic extraction ratio in rat liver microsomes; assay type: ADME; conditions: read-out: ERH
SMILES,IC50 [1] [nM],IC50 [2] [nM],IC50 [3] [nM],IC50 [4] [nM],solubility [5] [µM],logD [6],EC50 [7] [nM],Papp A→B [8] [×10⁻⁶ cm/s],efflux ratio [9],IC50 [10] [nM],EC50 [11] [nM],IC50 [12] [nM],IC50 [13] [nM],IC50 [14] [nM],IC50 [15] [nM],IC50 [16] [nM],CLint [17] [µL/min/mg],hepatic extraction ratio [18]
Nc1ncccc1-c1nc2ccccc2[nH]1,700,900,10000,25000,300,3,,,,,,,,,,,,
CN(C)C(=O)c1cccc(-c2cnc(N)c(-c3nc4ccccc4[nH]3)c2)c1,36,34,1000,5700,,4.2,,,,,,,,,,,,
CN(C)C(=O)c1cccc(-c2cnc(N)c(-c3nc4cccc(N5CCNCC5)c4[nH]3)c2)c1,4,2,1000,4000,102,1.8,130,4,3.6,,,,,,,,,
C[C@H]1CN(c2cccc3nc(-c4nc(-c5cccc(C(=O)N(C)C)c5)cnc4N)n(C)c23)CCN1,1.5,0.7,1000,3400,,,3,,,,,,,,,,,
CN(C)C(=O)c1cccc(-c2cnc(N)c(-c3nc4cccc(N5CCNCC5)c4[nH]3)n2)c1,80,20,1700,11000,70,1.9,50,0.7,87,,,,,,,,,
CN(C)C(=O)c1cccc(-c2cnc(N)c(-c3nc4cccc(N5CCNCC5)c4n3C)n2)c1,2,1,500,1400,254,1.1,5,9,2.3,,,,,,,,,
Nc1ncc(-c2ccccc2)cc1-c1nc2ccccc2[nH]1,120,720,160,1300,,> 4.2,,,,,,,,,,,,
C[C@H]1CN(c2cccc3nc(-c4nc(-c5cc(C(=O)N(C)C)ccn5)cnc4N)n(C)c23)CCN1,3,3,> 25000,> 25000,220,1.9,0.6,5,5,> 25000,1700,690,280,730,370,> 40000,32,0.54
CC(=O)C1=C(O)C=C2Oc3c(C(N)=O)c(O)cc(O)c3[C@]2(C)C1=O,,,,,,,,,,,> 10000,,,,,,,
